Compound activity as filed in PubChem.
Rows were chosen to be rich in hits. Some 2.3% of all compounds tested hit in one or more screens of this group.
Tn6 DDE FP = inhibitors of Tn6 peptide binding to human fibrin DD(E) | P02675 | Fibrin DD(E) TRITC-Tn6 fluorescence polarization displacement | inhibition, % at 8.3 µM | hit rate 0.21% among 370,000;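 active = inhibition above a per-campaign cutoff: mean of compounds within control limits plus 3 SD, cut at about 15% in these data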;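 also: 0% = median of all compound wells on the plate and 100% = blocking peptide control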
DDE Tn7 FP inh = inhibitors of Tn7 peptide binding to human fibrin DD(E); P02675; FP displacement of FITC-Tn7 peptide from fibrin DD(E); 0% = median of compound wells per plate; inhibition, % at 8.3 µM; hit rate 0.13% among 370,000;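 active = inhibition above the mean of compounds falling within the control limits plus 3 SD of them, cut at about 14% in these data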;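 also: 0% = plate median of compound wells and 100% = 10 µM Aha-Tn7 peptide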
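Test system: human clot-derived fibrin DD(E) complex / Quantity: 2 µM final DD(E) protein / Incubation: 10 min plus 3 h, room temperature / Measured by: fluorescence polarization / Benchmarks: high control of 10 µM Aha-Tn7 peptide / Replicates: singlicate testing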
ADAM10 inh = inhibitors of human ADAM10; inhibition, % at 7 µM; hit rate 0.62% among 370,000; O14672; AID 720582; recombinant ADAM10, EDANS/DABCYL FRET peptide cleavage, 3 h;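 active = inhibition above a per-campaign cutoff equal to the mean of compounds falling between control-based bounds plus 3 SD, cut at about 20% in these data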;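 also: 0% = DMSO wells while the 100% control is not disclosed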
PLCg1 inh = blocks human PLC-gamma1 enzyme activity; purified PLC-gamma1, fluorogenic substrate, fluorescence; P19174; hit rate 0.84% among 370,000; inhibition, % at 12.2 µM; in the data active = inhibition above about 9.5%
Target sequence (P19174 whole entry, looked up): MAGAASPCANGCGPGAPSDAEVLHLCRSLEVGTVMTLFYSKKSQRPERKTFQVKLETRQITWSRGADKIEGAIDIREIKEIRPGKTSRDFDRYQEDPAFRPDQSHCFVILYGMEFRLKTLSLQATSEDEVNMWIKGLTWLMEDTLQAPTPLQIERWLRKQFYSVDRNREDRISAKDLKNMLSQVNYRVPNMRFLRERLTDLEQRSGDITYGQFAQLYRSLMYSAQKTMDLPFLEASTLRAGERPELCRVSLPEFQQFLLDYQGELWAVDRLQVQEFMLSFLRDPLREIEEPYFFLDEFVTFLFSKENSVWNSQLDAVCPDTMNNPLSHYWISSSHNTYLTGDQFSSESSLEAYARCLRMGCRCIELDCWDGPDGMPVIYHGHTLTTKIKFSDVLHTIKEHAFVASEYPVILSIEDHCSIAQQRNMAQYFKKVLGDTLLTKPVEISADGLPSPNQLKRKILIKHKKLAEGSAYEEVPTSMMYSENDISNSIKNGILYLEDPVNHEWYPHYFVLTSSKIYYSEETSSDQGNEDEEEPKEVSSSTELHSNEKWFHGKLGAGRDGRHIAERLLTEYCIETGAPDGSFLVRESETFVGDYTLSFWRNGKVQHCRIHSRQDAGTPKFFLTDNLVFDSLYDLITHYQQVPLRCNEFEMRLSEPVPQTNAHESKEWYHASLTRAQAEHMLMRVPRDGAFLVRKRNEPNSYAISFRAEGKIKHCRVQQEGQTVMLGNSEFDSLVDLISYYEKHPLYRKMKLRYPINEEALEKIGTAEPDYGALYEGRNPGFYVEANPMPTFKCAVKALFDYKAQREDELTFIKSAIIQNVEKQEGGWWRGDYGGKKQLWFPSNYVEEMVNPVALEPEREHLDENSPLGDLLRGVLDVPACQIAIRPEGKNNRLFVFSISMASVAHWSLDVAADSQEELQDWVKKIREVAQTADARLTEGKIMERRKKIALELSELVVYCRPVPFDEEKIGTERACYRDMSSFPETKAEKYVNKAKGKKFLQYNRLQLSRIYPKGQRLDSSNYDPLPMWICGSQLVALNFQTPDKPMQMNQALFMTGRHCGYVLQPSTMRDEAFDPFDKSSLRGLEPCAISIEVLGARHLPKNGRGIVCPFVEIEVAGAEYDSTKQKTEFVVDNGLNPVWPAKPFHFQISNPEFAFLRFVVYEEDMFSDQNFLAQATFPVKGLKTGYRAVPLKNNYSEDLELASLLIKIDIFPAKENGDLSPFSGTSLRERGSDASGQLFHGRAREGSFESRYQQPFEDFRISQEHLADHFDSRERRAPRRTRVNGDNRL
PLC-beta3 inh = inhibitors of human phospholipase C beta3; inhibition, % at 12.2 µM; Purified PLC-beta3, fluorogenic substrate, fluorescence; hit rate 0.18% among 370,000; Q01970; in the data active = inhibition above about 11%;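 also: 0% = median of compound wells on plate and 100% = full blocker control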
ADAM17 inh = inhibitors of human ADAM17; P78536; recombinant ADAM17, EDANS/DABCYL FRET peptide cleavage; inhibition, % at 6.95 µM; hit rate 0.83% among 370,000;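 active = inhibition above the mean of compounds lying between control limits plus 3 SD, set per campaign, cut at about 8.5% in these data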;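 also: 0% = DMSO-only wells as the low control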
ADAM10 ctr = inhibits human ADAM10 in ADAM17 exosite counter-screen | shares compounds with ADAM17 inh | recombinant ADAM10, EDANS/DABCYL FRET peptide cleavage, 3 h | inhibition, % at 6.95 µM | hit rate 47% among 2,900;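 active = mean inhibition over the triplicate runs exceeds the activity threshold set in the earlier primary screen, cut at about 20% in these data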;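 also: 0% = DMSO wells and 100% = marimastat wells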
ADAM17 confirm = human ADAM17 inhibition, confirmation; shares compounds with ADAM17 inh; recombinant ADAM17, EDANS/DABCYL QFRET peptide cleavage; inhibition, % at 6.95 µM; hit rate 65% among 2,900; AID 743257;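 active = mean inhibition across replicates above the hit cutoff set in the primary screen, cut at about 8.5% in these data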;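 also: 0% = DMSO wells and 100% = marimastat wells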
The depositor's hits bear a star.

`S=C(NCCc1ccc(Cl)cc1)Nc1ccc(Cl)cc1Cl` gave Tn6 DDE FP -9, DDE Tn7 FP inh -6, ADAM10 inh 29*, PLCg1 inh 1, PLC-beta3 inh 6, ADAM17 inh 16*, ADAM10 ctr 34* and ADAM17 confirm 19*.
`CC(=O)c1cccc(NC(=O)CN(c2ccc(C)cc2)S(=O)(=O)c2cccc3nonc23)c1` gave Tn6 DDE FP -18, DDE Tn7 FP inh 2, ADAM10 inh 23*, PLCg1 inh 6, PLC-beta3 inh 10, ADAM17 inh 12*, ADAM10 ctr 25* and ADAM17 confirm 15*.
`CNC(=O)CC1C(=O)N(c2ccc(Cl)cc2)C(=S)N1CCc1ccc(OC)c(OC)c1` (centres undefined) gave Tn6 DDE FP 2, DDE Tn7 FP inh -7, ADAM10 inh 13, PLCg1 inh 7, PLC-beta3 inh 2, ADAM17 inh 8.7*, ADAM10 ctr 14 and ADAM17 confirm 7.
Screening CC(NC(=O)COC(=O)C1(C)CC1(Cl)Cl)c1ccccc1 (centres undefined) returned Tn6 DDE FP 4, DDE Tn7 FP inh -2, ADAM10 inh 2, PLCg1 inh 9, PLC-beta3 inh -3, ADAM17 inh 8.8*, ADAM10 ctr 30* and ADAM17 confirm 9.5*.
For CCN(CC)CC(=O)c1c[nH]c2ccccc12 the results were Tn6 DDE FP 6, DDE Tn7 FP inh 0, ADAM10 inh -6, PLCg1 inh -4, PLC-beta3 inh -4 and ADAM17 inh -7.
Cc1ccc(-n2c(SCC(=O)N/N=C/C=C\c3ccccc3[N+](=O)[O-])nnc2-c2ccccc2)cc1 was read as Tn6 DDE FP -4, DDE Tn7 FP inh -6, ADAM10 inh 18, PLCg1 inh 3, PLC-beta3 inh 2 and ADAM17 inh 7.
`COc1ccc(Nc2oc(-c3ccc(Cl)cc3)nc2C#N)cc1` gave Tn6 DDE FP -1, DDE Tn7 FP inh -6, ADAM10 inh -61, PLCg1 inh -154, PLC-beta3 inh -201 and ADAM17 inh -20.
`CC(=O)Nc1ccc(OCC(=O)c2ccc(C)cc2C)cc1` gave Tn6 DDE FP 0, DDE Tn7 FP inh 1, ADAM10 inh 8, PLCg1 inh 1, PLC-beta3 inh -1, ADAM17 inh 9.6*, ADAM10 ctr 9 and ADAM17 confirm 4.
`O=C(C(=O)N(Cc1ccccc1)Cc1ccccc1)c1c(-c2ccccc2)[nH]c2ccccc12` gave Tn6 DDE FP -3, DDE Tn7 FP inh 2, ADAM10 inh 22*, PLCg1 inh -4, PLC-beta3 inh -1, ADAM17 inh 11*, ADAM10 ctr 42* and ADAM17 confirm 22*.
`COc1ccc([C@H]2CC(=O)C=C(c3ccc(F)cc3OCc3ccccc3)C2)cc1OC` gave Tn6 DDE FP -4, DDE Tn7 FP inh -1, ADAM10 inh 18, PLCg1 inh 3, PLC-beta3 inh -6, ADAM17 inh 9.8*, ADAM10 ctr 11 and ADAM17 confirm 6.
CC(C)C(NC(=O)[C@H](Cc1ccccc1)NC(=O)OCc1ccccc1)P(=O)(O)OC(Cc1ccccc1)C(=O)O (some centres undefined) was read as Tn6 DDE FP 6, DDE Tn7 FP inh 5, ADAM10 inh -4, PLCg1 inh 5, PLC-beta3 inh 1 and ADAM17 inh -8.
CCN(CCNC(=O)[C@H]1C=C(OC)C(=O)C[C@H](c2ccccc2)[C@H]1C)C(C)=O was read as Tn6 DDE FP 4, DDE Tn7 FP inh 6, ADAM10 inh -5, PLCg1 inh -3, PLC-beta3 inh -2 and ADAM17 inh 1.
O=C(NCc1ccc(F)c(F)c1)C1C2C=CC3(CN(Cc4ccccc4)C(=O)C13)O2 (centres undefined) was read as Tn6 DDE FP 3, DDE Tn7 FP inh -1, ADAM10 inh -5, PLCg1 inh 2, PLC-beta3 inh 0 and ADAM17 inh 0.
`O=S(=O)(c1ccc2nc(Cc3ccccc3)[nH]c2c1)N1CCOCC1` gave Tn6 DDE FP -2, DDE Tn7 FP inh -6, ADAM10 inh 18, PLCg1 inh 4, PLC-beta3 inh 9, ADAM17 inh 8.8*, ADAM10 ctr 13 and ADAM17 confirm 6.
For Cc1cc(C(=O)O[C@@H]2CCC[C@]3(C(=O)N(Cc4ccccc4)c4ccccc43)[C@H]2NC(=O)CCc2ccccc2)no1 the results were Tn6 DDE FP -6, DDE Tn7 FP inh 0, ADAM10 inh 0, PLCg1 inh -1, PLC-beta3 inh 3 and ADAM17 inh -1.
Cc1ccc(NC(=O)C(OC(=O)c2ccccc2Cl)c2ccccc2)cc1Cl (centres undefined) was read as Tn6 DDE FP -1, DDE Tn7 FP inh -8, ADAM10 inh 15, PLCg1 inh 4, PLC-beta3 inh 5, ADAM17 inh 9.3*, ADAM10 ctr 31* and ADAM17 confirm 21*.
For CC(=O)OCCNc1cc(N2CCN(C)CC2)c2noc3c2c1C(=O)c1ccccc1-3 the results were Tn6 DDE FP 10, DDE Tn7 FP inh 2, ADAM10 inh -13, PLCg1 inh -1, PLC-beta3 inh 3 and ADAM17 inh -1.
CC(=O)Nc1cc(ON=C(C)C)cc([N+](=O)[O-])c1 was read as Tn6 DDE FP 6, DDE Tn7 FP inh -2, ADAM10 inh 0, PLCg1 inh 0, PLC-beta3 inh 0 and ADAM17 inh 0.
`COc1ccc(Nc2oc(COc3ccc(Cl)cc3)nc2C#N)cc1` gave Tn6 DDE FP -16, DDE Tn7 FP inh -14, ADAM10 inh 26*, PLCg1 inh -2, PLC-beta3 inh -5, ADAM17 inh 13*, ADAM10 ctr 31* and ADAM17 confirm 18*.
Cc1nc(N2CCN(C(=O)C3CCCCC3)CC2)c2c3c(sc2n1)CCCC3 was read as Tn6 DDE FP -7, DDE Tn7 FP inh 4, ADAM10 inh -27, PLCg1 inh -2, PLC-beta3 inh -6 and ADAM17 inh -9.
Screening N#CCC[C@@H]1CC[C@]2(CCCN(C(=O)c3cccnc3)C2)O1 returned Tn6 DDE FP 7, DDE Tn7 FP inh -3, ADAM10 inh 3, PLCg1 inh 1, PLC-beta3 inh 4 and ADAM17 inh 3.
